Each block holds one compound with its values, some of them ahead of it.
Columns and labels:
E-selectin = target: T1, E-selectin (Homo sapiens, UniProt P16581); assay: Displacement of sialyl Lewis X (sLex) from selectin E
T1 sequence (P16581 whole entry): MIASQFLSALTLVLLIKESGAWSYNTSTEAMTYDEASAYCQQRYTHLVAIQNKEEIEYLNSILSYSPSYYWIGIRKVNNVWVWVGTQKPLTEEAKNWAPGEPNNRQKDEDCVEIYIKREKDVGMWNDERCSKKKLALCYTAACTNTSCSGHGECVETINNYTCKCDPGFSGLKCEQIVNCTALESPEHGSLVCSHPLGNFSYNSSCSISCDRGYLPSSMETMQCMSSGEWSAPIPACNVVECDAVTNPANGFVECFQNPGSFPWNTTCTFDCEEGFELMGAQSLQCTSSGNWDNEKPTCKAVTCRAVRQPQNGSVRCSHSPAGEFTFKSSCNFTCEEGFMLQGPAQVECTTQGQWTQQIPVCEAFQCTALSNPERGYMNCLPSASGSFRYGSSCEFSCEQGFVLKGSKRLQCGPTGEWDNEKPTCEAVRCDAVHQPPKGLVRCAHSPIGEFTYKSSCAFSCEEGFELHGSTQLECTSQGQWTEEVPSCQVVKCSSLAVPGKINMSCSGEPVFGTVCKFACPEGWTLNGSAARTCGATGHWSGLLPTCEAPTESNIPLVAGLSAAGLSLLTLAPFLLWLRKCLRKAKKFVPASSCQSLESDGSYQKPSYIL

L-selectin = target: T2, L-selectin (Homo sapiens, UniProt P14151); assay: Inhibition of Selectin L binding
T2 sequence (P14151 whole entry): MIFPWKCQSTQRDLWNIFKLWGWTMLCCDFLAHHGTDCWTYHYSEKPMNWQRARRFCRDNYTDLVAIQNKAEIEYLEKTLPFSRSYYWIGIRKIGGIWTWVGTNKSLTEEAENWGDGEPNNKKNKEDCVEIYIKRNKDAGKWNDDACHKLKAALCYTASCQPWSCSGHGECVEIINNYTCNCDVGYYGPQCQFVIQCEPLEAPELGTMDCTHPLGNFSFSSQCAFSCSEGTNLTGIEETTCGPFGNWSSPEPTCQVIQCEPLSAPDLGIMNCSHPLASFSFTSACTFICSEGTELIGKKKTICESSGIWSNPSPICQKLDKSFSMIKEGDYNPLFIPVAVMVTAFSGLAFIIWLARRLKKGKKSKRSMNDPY
Method in brief: (§1)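 Wells coated with sLeX pentasaccharide ceramide analogue (100 pmol/well, dried from 1:1 methanol/water), blocked with 5% BSA-1 mM CaCl2/50 mM imidazole (pH 7.2) 1 h RT. Selectin-Ig fusion was precomplexed 30 min RT with biotinylated goat F(ab')2 anti-human IgG/streptavidin-alkaline phosphatase. Compounds (DMSO stock 10 mM; […]) were incubated with complex 30 min RT, then in wells 45 min at 37 °C. Detection used p-nitrophenyl phosphate in diethanolamine, pH 9.8.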

P-selectin [1] = target: T3, P-selectin (Homo sapiens, UniProt P16109); assay: Inhibition of Selectin P binding; method in brief: as §1
T3 sequence (P16109 whole entry): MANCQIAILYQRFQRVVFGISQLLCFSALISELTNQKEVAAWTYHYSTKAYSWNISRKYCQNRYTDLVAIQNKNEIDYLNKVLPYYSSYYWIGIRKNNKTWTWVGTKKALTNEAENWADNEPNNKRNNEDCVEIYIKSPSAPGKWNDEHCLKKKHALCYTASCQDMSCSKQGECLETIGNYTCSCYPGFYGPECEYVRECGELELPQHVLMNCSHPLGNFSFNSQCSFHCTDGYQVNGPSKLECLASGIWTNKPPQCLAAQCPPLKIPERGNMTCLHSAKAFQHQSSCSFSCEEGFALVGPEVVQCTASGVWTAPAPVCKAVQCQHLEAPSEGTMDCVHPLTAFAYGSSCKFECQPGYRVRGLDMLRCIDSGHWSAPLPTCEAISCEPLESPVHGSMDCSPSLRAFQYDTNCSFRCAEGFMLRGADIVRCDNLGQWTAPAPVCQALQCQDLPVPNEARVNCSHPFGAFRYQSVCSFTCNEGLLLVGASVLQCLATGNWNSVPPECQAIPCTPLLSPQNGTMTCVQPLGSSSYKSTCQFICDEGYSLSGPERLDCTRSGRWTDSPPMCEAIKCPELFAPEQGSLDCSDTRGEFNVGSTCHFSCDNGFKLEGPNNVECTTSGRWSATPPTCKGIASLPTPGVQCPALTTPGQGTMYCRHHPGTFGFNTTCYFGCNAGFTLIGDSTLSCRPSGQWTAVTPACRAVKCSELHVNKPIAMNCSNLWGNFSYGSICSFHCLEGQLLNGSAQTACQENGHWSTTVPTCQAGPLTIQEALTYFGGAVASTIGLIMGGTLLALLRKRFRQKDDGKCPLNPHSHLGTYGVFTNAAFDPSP

P-selectin [2] = target: T3, P-selectin; assay: The compound was tested for the concentration to inhibit 50% of Selectin P by blocking its activity; range is 250-500

Compound: CCCCCCCCCCCCCCC(CCCCCCCCCCCCCC)C(=O)N[C@@H](CO[C@H]1O[C@@H](C)[C@@H](O)[C@H](O)[C@@H]1O)C(=O)N[C@H](CCC(=O)O)C(=O)NC
- IC50 (E-selectin): > 100 µM
- IC50 (L-selectin): 0.8 µM
- IC50 (P-selectin [1]): 0.3 µM

Compound: CCCCCCCCCCCC(CCCCCCCCCCC)C(=O)N[C@H](COC1OC(C)C(O)C(O)C1O)C(=O)NC(CCC(=O)O)C(=O)NC (stereo partly specified)
- IC50 (E-selectin): 160 µM
- IC50 (L-selectin): 12 µM
- IC50 (P-selectin [1]): 15 µM

Compound: CCCCCCCCCCCCCCC(CCCCCCCCCCCCCC)C(=O)N[C@@H](CO[C@H]1O[C@H](CO)[C@@H](O)[C@@H](O)[C@@H]1O)C(=O)N[C@H](CCC(=O)O)C(=O)NC (stereo in doubt; 5b)
- IC50 (E-selectin): 16 µM
- IC50 (L-selectin): 3.1 µM
- IC50 (P-selectin [1]): 0.42 µM

Compound: CCCCCCCCCCCCCCCC(=O)N[C@H](COC1OC(C)C(O)C(O)C1O)C(=O)NC(CCC(=O)O)C(=O)NC (stereo partly specified)
- IC50 (E-selectin): > 500 µM
- IC50 (P-selectin [2]): 250 µM
- IC50 (L-selectin): 200 µM

Compound: CCCCCCCCCCCCCCC(CCCCCCCCCCCCCC)C(=O)N[C@@H](CO[C@H]1O[C@H](CO)[C@@H](O)[C@@H](O)[C@@H]1O)C(=O)N[C@H](CCC(=O)O)C(=O)NC (stereo in doubt; 5d)
- IC50 (E-selectin): > 1000 µM
- IC50 (L-selectin): 4.4 µM
- IC50 (P-selectin [1]): 0.38 µM

Compound: CCCCCCCCCCCCCCC(CCCCCCCCCCCCCC)C(=O)N[C@H](COC1OC(C)C(O)C(O)C1O)C(=O)NC(CC(=O)O)C(=O)NC (stereo partly specified)
- IC50 (E-selectin): > 500 µM
- IC50 (L-selectin): 3.8 µM
- IC50 (P-selectin [1]): 3.6 µM

Compound: CCCCCCCCCCCCCCC(CCCCCCCCCCCCCC)C(=O)N[C@@H](CO[C@H]1O[C@H](CO)[C@@H](O)[C@@H](O)[C@@H]1O)C(=O)N[C@H](CCC(=O)O)C(=O)NC (stereo in doubt; 5c)
- IC50 (E-selectin): > 1000 µM
- IC50 (L-selectin): 4.2 µM
- IC50 (P-selectin [1]): 0.68 µM

Compound: CCCCCCCCCCCCCCC(CCCCCCCCCCCCCC)C(=O)N[C@H](CO[C@H]1O[C@H](CO)[C@@H](O)[C@@H](O)[C@@H]1O)C(=O)N[C@@H](CCC(=O)O)C(=O)NC
- IC50 (E-selectin): 3.5 µM
- IC50 (L-selectin): 4 µM
- IC50 (P-selectin [1]): 0.45 µM

Compound: CC(=O)N[C@H]1[C@H]([C@H](O)[C@H](O)CO)O[C@@](O[C@H]2[C@@H](O)[C@@H](CO)O[C@@H](O[C@@H]([C@H](O[C@@H]3O[C@@H](C)[C@@H](O)[C@@H](O)[C@@H]3O)[C@H](C=O)NC(C)=O)[C@H](O)CO)[C@@H]2O)(C(=O)O)C[C@@H]1O [SIALYL LEWIS X]
- IC50 (L-selectin): > 1000 µM
- IC50 (P-selectin [1]): > 1000 µM

Compound: CCCCCCCCCCCCCCC(CCCCCCCCCCCCCC)C(=O)N[C@H](COC1OC(C)C(O)C(O)C1O)C(=O)NC(CCC(=O)O)C(=O)OC (stereo partly specified)
- IC50 (E-selectin): > 500 µM
- IC50 (L-selectin): 2.4 µM
- IC50 (P-selectin [1]): 1.6 µM

Other lines, results leading:

- IC50 (E-selectin): > 500 µM
- IC50 (L-selectin): > 500 µM
- IC50 (P-selectin [1]): 37 µM
Compound: CCCCCCCCCCCCCCC(CCCCCCCCCCCCCC)C(=O)N[C@H](COC1OC(C)C(O)C(O)C1O)C(=O)N[C@@H](CCC(=O)OC)C(=O)NC (stereo partly specified)

- IC50 (E-selectin): > 100 µM
- IC50 (L-selectin): 1.6 µM
- IC50 (P-selectin [1]): 0.3 µM
Compound: CCCCCCCCCCCCCCC(CCCCCCCCCCCCCC)C(=O)N[C@H](CO[C@H]1O[C@@H](C)[C@@H](O)[C@H](O)[C@@H]1O)C(=O)N[C@@H](CCC(=O)O)C(=O)NC

- IC50 (E-selectin): > 1000 µM
- IC50 (L-selectin): 0.7 µM
- IC50 (P-selectin [1]): 0.3 µM
Compound: CCCCCCCCCCCCCCC(CCCCCCCCCCCCCC)C(=O)N[C@H](CO[C@H]1O[C@@H](C)[C@@H](O)[C@H](O)[C@@H]1O)C(=O)N[C@H](CCC(=O)O)C(=O)NC

- IC50 (E-selectin): > 1000 µM
- IC50 (L-selectin): 1.8 µM
- IC50 (P-selectin [1]): 0.6 µM
Compound: CCCCCCCCCCCCCCC(CCCCCCCCCCCCCC)C(=O)N[C@@H](CO[C@H]1O[C@@H](C)[C@@H](O)[C@H](O)[C@@H]1O)C(=O)N[C@@H](CCC(=O)O)C(=O)NC

— ChEMBL document CHEMBL1131156, “Studies on selectin blockers. 7. Structure-activity relationships of sialyl Lewis X mimetics based on modified Ser-Glu dipeptides” (J Med Chem, 1998)
